This data set concerns MS2 coat protein. Kind of data set: apparent Kd, MS2 coat protein; higher = weaker binding; RNA-MaP array; FMN 200 µM where present. In short, it runs like this: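 SNAP-549-labelled MS2 coat protein, doubled from 0.7 or 1.5 nM to 3 µM, was titrated over designs transcribed by stalled E. coli RNA polymerase on Illumina sequencing-chip clusters. Titrations were run without and then with constant ligand in 100 mM Tris-HCl pH 7.5, 80 mM KCl, 4 mM MgCl2, BSA, DTT, yeast tRNA and Tween-20. The apparent Kd is the median of filtered per-cluster fits to green signal normalised to red-channel RNA signal and control-cluster median Fmax.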

Setting [1] is: designed as: OFF switch for flavin mononucleotide, no ligand.
Where [2] appears, read: ligand present: flavin mononucleotide, designed as: OFF switch for flavin mononucleotide.
Where [3] appears, read: designed as: ON switch for flavin mononucleotide, no ligand.
Setting [4] is: ligand present: flavin mononucleotide, designed as: ON switch for flavin mononucleotide.

From the EternaBench riboswitch data come the findings set out here.

Broadly, the apparent Kd is the concentration giving half-maximal binding under the conditions of the assay. For “UUAUGCUUUAAGAAGGUUCAAACUACAUAUUGCGCACAUGAGGAUCACCCAUGUUGGUGAAUAAGAAAGGAUAUUAGACUGUGC”, the “apparent Kd” value is 332 nM under setting [1] and 223 nM under setting [2].
Take “GGAAAGUGAGGAUAUGGUAAUUUAAUUAUUAAUUAAUUAAUCCAGAAGGCACAUGAGGAUCACCCAUGUAAAUG”: the “apparent Kd” value under setting [1] was determined as 35.9 nM and the “apparent Kd” value under setting [2] was 61.5 nM.
Consider “ACAUGAGGAUCACCCAUGUUAAAUUAGGAUAUAUGACUGCACAUGAGGUUCACCCAUGUUCUACCGUAGAAGGGAUAAAUAAUU”, for which the “apparent Kd” value by setting is: under setting [3], 52.6 nM; under setting [4], 59.4 nM.
As for “GGACGUCACAUGAACAUGAGGAUCACCCAUGUAAAUUCUCAUGAGGAUAUGGAUCCUAAUUGGAUCCAGAAGGCGUGGACGUCC”, the “apparent Kd” value under setting [3] is 1030 nM and the “apparent Kd” value under setting [4] is 415 nM.
“AACAUCCAAGCGCCCGGGUGGAGGAGAAGGCGGACAUGAGGAUCACCCAUGUGCAGCCACAAGUCCGAGGAUAUCCUUUGUGUU”: the “apparent Kd” value is, setting by setting: under setting [1], 10.6 nM; under setting [2], 20.2 nM.
Regarding “GCACGGAUGGUAGGAUAUCAUUGCGAUUAGCUAUGAGAAGGGCCACAUGAGGAUCACCCAUGUCCUCUAAUUAGCCUUCCGUGC”, the “apparent Kd” value reads like this: under setting [1], 101 nM; under setting [2], 101 nM.
With “UGGUACUAGGGAGGAUAUGGGAAGAUACAUGAGGAUCACCCAUGUUUAAGAAUGCCGAGAGGCACCUAGAAGGCCCUAGUACCU”, the “apparent Kd” value under setting [3] was found to be 21.1 nM and the “apparent Kd” value under setting [4] turned out to be 5.36 nM.
In the case of “ACGACGAAAGUCGAACGAUGAUCGAGAAGGACAUGAGGAUCACCCAUGUCUGCUGUAACAGCCAUGUAGGAUAUCGAUCAUCGA”, the “apparent Kd” value was 3.62 nM under setting [1] and 4.13 nM under setting [2].
“GCGUUCAUGUAGAAGGUACCUACAACAAAUUAUAACCGCUAGACACAUGAGGAUCACCCAUGUUGUAAGGAUAUACAUGAACGC”: the “apparent Kd” value was 25.2 nM under setting [3] and 17.1 nM under setting [4].
As for “GCGAAGAUAGCAGGAUAUAUGUUUCCUACAUGAGGAUCACCCAUGUAGGUGAUCAGCCGAGAAAAGUAGAAGGGCUAUCUUUGC”, the “apparent Kd” value turned out to be 16.5 nM under setting [3] and 13.7 nM under setting [4].
As for “CAGUACUGAGGAUAUACAUGAGGAUCACCCAUGUGAAAAAGCUACGAAAGUAGCAAAUGUAGAAGGCAGUACUG”, the “apparent Kd” value reads like this: under setting [1], 34.3 nM; under setting [2], 254 nM.
Take “CAGGUAGACUGAGGAUAUACAUGACUUAGUCUAUCUAGGUCAUAAACCACAUGAGGAUCACCCAUGUAGAAGGCAGUCUGCCUG”: the “apparent Kd” value reads like this: under setting [1], 17 nM; under setting [2], 19.8 nM.
In the case of “UAAUAGUGUGUUAGGAUAUGCUGGUCGAAAGAUCAGCAGAAGGAACAUGAGGAUCACCCAUGUAGAGUAUUUUA”, the “apparent Kd” value was 21.3 nM under setting [1] and 62.4 nM under setting [2].
“GGAAAACAUGAGGAUCACCCAUGUGAGGAUAUCGAUGUCCAAAAACCAGUGCGGGACUCGAGAAGGCACUUGGA”: the “apparent Kd” value under setting [1] is 49.1 nM and the “apparent Kd” value under setting [2] turned out to be 26.3 nM.
As to “AAUAGUGGCGUAGGAUAUCUGCGUACAUGAGGAUCACCCAUGUCUCCCAGCCGCUGAGCUGGGACAGAGAAGGGCGACCGCAUA”, the “apparent Kd” value by setting is: under setting [3], 229 nM; under setting [4], 88.9 nM.
For “CUAUUGGCAGGAUAUGCUUUUUUUGACAUGAGGAUCACCCAUGUGAUGCAUUUUGGGUUUGCAGAAGGGCCUGAGU”, the “apparent Kd” value runs as follows: under setting [1], 74.3 nM; under setting [2], 75.1 nM.
Regarding “GUAGCUUCAUUUAUACAUGAGGAUCACCCAUGUUACAUGGGUAAGGAUAUUGAUGUUAUGAUUAUCAAGAAGGUACUAUGCUAC”, the “apparent Kd” value by setting is: under setting [3], 663 nM; under setting [4], 39.6 nM.
As for “AAGUUUGUACAAGGAUAUCAAUUGUUUCUAAAUUCAACAUGAGGAUCACCCAUGUAACAAUGGAGUGAGAAGGUGUGUGGGCAA”, the “apparent Kd” value runs as follows: under setting [3], 419 nM; under setting [4], 423 nM.
Regarding “AGGUGACAUGAGGAUCACCCAUGUUGCAUAAAACAAGGAUAUGGGUGGCGGGAUCGCCAAUCAGAAGGUGUUCCGA”, the “apparent Kd” value reads like this: under setting [3], 44.1 nM; under setting [4], 36.9 nM.
Regarding “CUCGUGUGAGGAUAUUCGGGCGGGCUCGUUUGGGUUUGUUUGGAGAAGGUACAUGAGGAUCACCCAUGUGCUGG”, the “apparent Kd” value came out at 51 nM under setting [1] and 175 nM under setting [2].
As to “GGACGUCUCAUUAACAUGAGGAUCACCCAUGUCAAAAGACAUGAGGAUAUGGUUCCUAAUUGGAACCAGAAGGCAUGGACGUCC”, the “apparent Kd” value reads like this: under setting [3], 853 nM; under setting [4], 67.8 nM.
As for “UUACUAUUACAGAAGGUUAAAUAAUAUAUAAAUGAAGGAUAUGUAACAUGAGGAUCACCCAUGUUUCACCCAUAUGAGGAUCAC”, the “apparent Kd” value is, setting by setting: under setting [1], 8.49 nM; under setting [2], 7.99 nM.
Regarding “AAUUAAUUAAUUAAUUCCUGCAUACAUGAGGAUCACCCAUGUAAGGAUAUCGUCAGGAAUACUGACGAGAAGGUACAUAGCAGG”, the “apparent Kd” value came to 15.7 nM under setting [1] and 21.6 nM under setting [2].
With “GGGUACAUCGGAGGAUAUCAUAUAAAUACAUGAGGAUCACCCAUGUCGAUGGAGACAUCGGAGAUUGAGAAGGCCGAUGUACCG”, the “apparent Kd” value under setting [3] is 8.43 nM and the “apparent Kd” value under setting [4] was 5.54 nM.
For the sequence “ACCUCACAUGAGGAUCACCCAUGUCAGGAUAUCUAAUGUAGUAGCGUUCCCGACGCUAAGAGAAGGGACAUUAA”, the “apparent Kd” value was 15.9 nM under setting [1] and 22 nM under setting [2].
Turning to “UUAAUAAAGUAAGGAUAUACAUGAGGAUCUCUCGUAGAAGGUACUAUACAUGAGGAUCACCCAUGUGCCGGUCCGUAGACUGGA”, the “apparent Kd” value runs as follows: under setting [3], 387 nM; under setting [4], 796 nM.
For the sequence “UAAUUUUGUCAAGGAUAUGUAAUAUAGAUUUGUAAACAUGAGGAUCACCCAUGUAUAUGGUGGGAACAGAAGGUGAAUGGAGAA”, the “apparent Kd” value by setting is: under setting [1], 196 nM; under setting [2], 171 nM.
Take “GGAUGAGAAACUCAUCCAAUACGAACAUGAGGAUCACCCAUGUAGGAUAUGCUACUCAAAGAGUAGCAGAAGGACAUGUGCCUU”: the “apparent Kd” value under setting [1] amounted to 30 nM and the “apparent Kd” value under setting [2] amounted to 254 nM.
As to “GCUAUUGAUGUAGGAUAUGAUAUAGAAGCUAUGUCAGAAGGACAUGAGGAUCACCCAUGUCAAUGGAUGGAGAGAAGAAAUGGC”, the “apparent Kd” value is 62.6 nM under setting [1] and 75 nM under setting [2].
In the case of “UGUCGGAGCAGAGGAUAUUACAUGAGGAUCACCCAUGUAUGAACCAAUAGCUGGAAACAACAAUGUAAGAAGGCUGCUCCGACA”, the “apparent Kd” value came out at 7.22 nM under setting [1] and 38.8 nM under setting [2].
Turning to “GGAUCGAGUGUGAGGAUAUGCUGGUCCUUGGAUCAGCAGAAGGCACAUGAGGAUCACCCAUGUGUUCCCGAUCC”, the “apparent Kd” value was 43.6 nM under setting [1] and 626 nM under setting [2].
For “UCUGCCGCCGUGAGGAUAUGCCCGCGCGCACGCGGGCAGAAGGCACAUGAGGAUCACCCAUGUCCCGCGGUUUU”, the “apparent Kd” value reads like this: under setting [1], 17.6 nM; under setting [2], 38.1 nM.
Take “UACAAUCUAUCUGAGGAUAUCAUGAAAAAAACAUGAGGAUCACCCAUGUGCAGGAAAACUGCAUAUGAGAAGGCAGAUAGAUUGC”: the “apparent Kd” value reads like this: under setting [3], 671 nM; under setting [4], 29.3 nM.
As for “UUUGGUUGUGUAGGAUAUGUGUGGCGGGCUGGCACAGAAGGACAUGAGGAUCACCCAUGUGGUUUGGGUUGGGUGGUUGGCCCG”, the “apparent Kd” value by setting is: under setting [1], 943 nM; under setting [2], 771 nM.
Take “UUAUUUGUACAAGGAUAUCUAUUAUAUUCACGUCCUACAUGAGGAUCACCCAUGUUAUAUAUUUUAGAGAAGGUGUAUUGUCUG”: the “apparent Kd” value runs as follows: under setting [3], 31.9 nM; under setting [4], 35.3 nM.
With “CGUCCACAUGAGGAUCACCCAUGUGAGGAUAUCGAUGUCCCAGGGCGGGUGCGGGACUCGAGAAGGCGCUAGGU”, the “apparent Kd” value by setting is: under setting [1], 23.3 nM; under setting [2], 29 nM.
Consider “GGUACUCAAAGAGUACAAGGACGAACAUGAGGAUCACCCAUGUAGGAUAUGCUACUCAAAGAGUAGCAGAAGGACAUGUGCAGC”, for which the “apparent Kd” value runs as follows: under setting [1], 25.6 nM; under setting [2], 73 nM.
As to “CAGCUCUGAGGAUAUCCAUCCUCCUACAUGAGGAUCACCCAUGUUUCCCUCUGGGUUUUCGGAGAAGGCAGUUAUU”, the “apparent Kd” value reads like this: under setting [1], 238 nM; under setting [2], 459 nM.
Regarding “GGUCGUCAAGUCAGGAUAUCGUAUAGUAGAUGUAACGAGAAGGGACAUGAGGAUCACCCAUGUCGUCUCAUCAG”, the “apparent Kd” value was 18.9 nM under setting [1] and 25.8 nM under setting [2].
With “UGACGGAGCUGAGGAUAUAACAUGAGGAUCACCCAUGUAAGUCUCCAGGAAACUGGAGACAAUAGUUAGAAGGCAGCUCCGUCA”, the “apparent Kd” value under setting [1] was found to be 14.6 nM and the “apparent Kd” value under setting [2] came to 19.4 nM.
As to “CAUGACGAAGGAUAUACAUGAGGAUCACCCAUGUGGUCAUGGAAGUACGUGUUCUCGCGUAGAAGGUUGUAAAA”, the “apparent Kd” value came out at 12.9 nM under setting [1] and 13.6 nM under setting [2].
For “UACUUGUCAGGAUAUCUUACAUUAACAUCGUAGUUACCGUUGGAGAAGGGACAUGAGGAUCACCCAUGUUUGGC”, the “apparent Kd” value under setting [1] turned out to be 32 nM and the “apparent Kd” value under setting [2] stood at 54.9 nM.
Regarding “UAGGACUACGUAGGAUAUGUAGGAUAUUCCUACAUGAGGAUCACCCAUGUUAGCAUGUAAGUAGGACAGAAGGACGUGGUAAAU”, the “apparent Kd” value runs as follows: under setting [3], 695 nM; under setting [4], 79.9 nM.
“GUAGCAUACCGAGGAUAUUCAUAGCGGAAACGCACAUGAGGAUCACCCAUGUGGCGAAAGCCUUGGGAGAAGGCGGAAUGCUAC”: the “apparent Kd” value was 118 nM under setting [3] and 18.1 nM under setting [4].
As to “GUUUACGUGGAAGGAUAUACAUUUGACAUCCUGAUGCGCGCAAUACCCACAUGAGGAUCACCCAUGUAGAAGGUCUGCGAAAGA”, the “apparent Kd” value under setting [1] was 14.7 nM and the “apparent Kd” value under setting [2] stood at 18.4 nM.
The corresponding values for “UGUCCGAGCAGAGGAUAUUACAUGAGGAUCACCCAUGUAUGAACCAAUAGCUGGAAACAGCAAUGUAAGAAGGCUGCUCCGACA” are 12.2 nM and 155 nM.
Consider “GGCUUAAACACAGGAUAUAGUCUUAGGGCGAGACUAGAAGGGUGAAGUUCUCAUACAUGAGGAUCACCCAUGUCACGGAGGCUA”, for which the “apparent Kd” value under setting [3] turned out to be 45.1 nM and the “apparent Kd” value under setting [4] amounted to 169 nM.
“GUGGUGGGUUGAGGAUAUUGGUUGUUGUUGUCCCACAUGAGGAUCACCCAUGUGGGUUGUGGUUUUGAGAAGGUUGGUUGCUGG”: the “apparent Kd” value under setting [3] is 18.3 nM and the “apparent Kd” value under setting [4] came to 15.5 nM.
